Source: ChEMBL document CHEMBL1124618, “Synthesis of the 2-chloro analogues of 3'-deoxyadenosine, 2',3'-dideoxyadenosine, and 2',3'-didehydro-2',3'-dideoxyadenosine as potential antiviral agents” (1989)

Key:
[1] = organism: Homo sapiens; experiment: Compound was tested for its effect on Reverse Transcriptase (RT) production by HIV-Infected Human T4+ Lymphocytes (C8166) at 200 uM; format: functional
[2] = organism: Homo sapiens; experiment: Compound was tested for its effect on Reverse Transcriptase (RT) production by HIV-Infected Human T4+ Lymphocytes (C8166) at 2 uM; format: functional
[3] = organism: Homo sapiens; experiment: Compound was tested for its relative effect on p24 viral core protein production by HIV -infected human T4+ lymphocytes (C8166) at 100 uM; format: functional
[4] = organism: Homo sapiens; experiment: Compound was tested for its effect on the growth of human T4+ lymphocytes (C8166) in culture at 1000 uM; format: functional
[5] = organism: Homo sapiens; experiment: Compound was tested for its relative effect on p24 viral core protein production by HIV -infected human T4+ lymphocytes (C8166) at 200 uM; format: functional
[6] = organism: Homo sapiens; experiment: Compound was tested for its effect on Reverse Transcriptase (RT) production by HIV-Infected Human T4+ Lymphocytes (C8166) at 20 uM; format: functional
[7] = organism: Homo sapiens; experiment: Compound was tested for its effect on the growth of human T4+ lymphocytes (C8166) in culture at 500 uM; format: functional
[8] = organism: Homo sapiens; experiment: Compound was tested for its effect on the growth of human T4+ lymphocytes (C8166) in culture at 10 uM; format: functional
[9] = organism: Homo sapiens; experiment: Compound was tested for its relative effect on p24 viral core protein production by HIV -infected human T4+ lymphocytes (C8166) at 20 uM; format: functional
[10] = organism: Homo sapiens; experiment: Compound was tested for its effect on the growth of human T4+ lymphocytes (C8166) in culture at 100 uM; format: functional
[11] = organism: Homo sapiens; experiment: Compound was tested for its effect on Reverse Transcriptase (RT) production by HIV-Infected Human T4+ Lymphocytes (C8166) at 100 uM; format: functional
[12] = organism: Homo sapiens; experiment: Compound was tested for its effect on the growth of human B lymphocytes (Raji) in culture at 1 uM; format: functional
Summary of the method: (§1)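 Uninfected lymphocyte lines (Raji B cells or SupT1 T cells) kept in growth medium and given drug dilutions. After 48 h, cells stained with trypan blue and counted. Viable cells (dye exclusion) expressed as percentage of untreated controls. Values from a typical experiment.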

[13] = organism: Homo sapiens; experiment: Compound was tested for its effect on the growth of human T lymphocytes (SupT1) in culture at 1 uM; format: functional; summary of the method: as §1
[14] = system: SC-1 (Mus musculus); experiment: Compound was tested for its effect on the growth of mouse fibroblasts (SC-1) in culture at 10 uM
[15] = system: SC-1 (Mus musculus); experiment: Compound was tested for its effect on the growth of mouse fibroblasts (SC-1) in culture at 100 uM
[16] = organism: Homo sapiens; experiment: Compound was tested for its effect on the growth of human T lymphocytes (SupT1) in culture at 500 uM; format: functional; summary of the method: as §1
[17] = organism: Homo sapiens; experiment: Compound was tested for its effect on the growth of human T lymphocytes (SupT1) in culture at 10 uM; format: functional; summary of the method: as §1
[18] = organism: Homo sapiens; experiment: Compound was tested for its effect on the growth of human T lymphocytes (SupT1) in culture at 1000 uM; format: functional; summary of the method: as §1
[19] = system: SC-1 (Mus musculus); experiment: Compound was tested for its effect on the growth of mouse fibroblasts (SC-1) in culture at 1 uM
[20] = organism: Homo sapiens; experiment: Compound was tested for its effect on the growth of human B lymphocytes (Raji) in culture at 500 uM; format: functional; summary of the method: as §1
[21] = organism: Homo sapiens; experiment: Compound was tested for its effect on the growth of human T lymphocytes (SupT1) in culture at 100 uM; format: functional; summary of the method: as §1
[22] = organism: Homo sapiens; experiment: Compound was tested for its effect on the growth of human B lymphocytes (Raji) in culture at 10 uM; format: functional; summary of the method: as §1
[23] = organism: Homo sapiens; experiment: Compound was tested for its effect on the growth of human B lymphocytes (Raji) in culture at 1000 uM; format: functional; summary of the method: as §1
[24] = organism: Homo sapiens; experiment: Compound was tested for its effect on the growth of human B lymphocytes (Raji) in culture at 100 uM; format: functional; summary of the method: as §1
[25] = organism: Homo sapiens; experiment: Compound was tested for its effect on reverse transcriptase of HIV-infected human T4+ lymphocytes (C8166) at 20 uM; format: functional
Summary of the method: (§2)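 C8166 T4+ cells (~2 × 10⁵ per well) exposed to drug dilutions, then infected with 2500 RT units of cell-free HIV HXBc2 strain; FBS heat-inactivated (55 °C, 60 min) or not. Drug-containing medium replaced every 3 days. On day 6, RT activity measured in cell supernatants and compared with untreated controls.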

[26] = organism: Homo sapiens; experiment: Compound was tested for its effect on reverse transcriptase of HIV-infected human T4+ lymphocytes (C8166) at 2 uM; format: functional; summary of the method: as §2

SMILES: Nc1nc(Cl)nc2c1ncn2C1CCC(CO)O1 (configuration not stated)
- Control [1]: <1%
- Control [2]: 100%
- p24 [3]: 2.2 ng/mL
- Control [4]: 0%
- p24 [5]: 0.2 ng/mL
- Control [6]: 57%
- Control [7]: 37%
- Control [8]: 94%
- p24 [9]: 16 ng/mL
- Control [10]: 77%
- Control [11]: 3%

SMILES: Nc1ncnc2c1ncn2[C@H]1CC[C@@H](CO)O1
- Control [1]: <1%
- Control [2]: 25%
- p24 [3]: 1.8 ng/mL
- Control [4]: 91%
- p24 [5]: 0.2 ng/mL
- Control [6]: 25%
- Control [7]: 90%
- Control [8]: 116%
- p24 [9]: 28 ng/mL
- Control [10]: 116%
- Control [11]: <1%

SMILES: Nc1nc(Cl)nc2c1ncn2C1OC(CO)CC1O (configuration not stated)
- Control [12]: 98%
- Control [13]: 100%
- Control [14]: 53%
- Control [15]: 2%
- Control [16]: 13%
- Control [17]: 81%
- Control [18]: 8%
- Control [19]: 82%
- Control [20]: 8%
- Control [21]: 73%
- Control [22]: 69%
- Control [23]: 3%
- Control [24]: 43%

SMILES: Nc1nc(Cl)nc2c1ncn2C1C=CC(CO)O1 (configuration not stated)
- Control [25]: 25%
- Control [26]: 53%
